Key:
[1] = Inhibition of [14C]-L-NMMA (1 umol/L) binding to dimethylarginine dimethylaminohydrolase of rat kidney homogenate
How it was run: (§1)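 Rat kidney homogenized in PBS with PMSF 1 mM and leupeptin, pepstatin, chymostatin (5 µg/mL each), then spun; high-speed supernatant used as enzyme source (both DDAH isoforms). [14C]L-NMMA 1 µmol/L added, 1 h at 37 °C; stopped with neutral-pH Dowex resin binding unmetabolized L-NMMA. [14C]citrulline counted by scintillation. Screening at 1 mM or 100 µM; IC50 determined for actives.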

Rattus norvegicus [2] = organism: Rattus norvegicus; test: Inhibition of [14C]-L-NMMA (1 umol/L) binding to dimethylarginine dimethylaminohydrolase of rat kidney homogenate at 1 mM; how it was run: as §1
Rattus norvegicus [3] = organism: Rattus norvegicus; test: Inhibition of [14C]-L-NMMA (1 umol/L) binding to dimethylarginine dimethylaminohydrolase of rat kidney homogenate 100 uM; how it was run: as §1

Row | Structure (SMILES) | IC50 [1] [µM] | inhibition (Rattus norvegicus [2]) [%] | inhibition (Rattus norvegicus [3]) [%]
1 | COCC/N=C(/N)NCCC[C@H](N)C(=O)OC | 20 | – | 83
2 | CN(C)C(=N)NCC[C@H](N)C(=O)O | 325 | 85 | –
3 | COCCNC(=N)NCCC[C@H](N)C(=O)O | 22 | – | 100
4 | N/C(=N\CC[C@H](N)C(=O)O)N1CCCCC1 | 264 | 74 | –
5 | COCCN/C(N)=N/CC[C@H](N)C(=O)OC(C)C | 189 | – | 30
6 | CCCOC(=O)[C@@H](N)CC/N=C(\N)NCCOC | 111 | – | 64

More lines, now with the values ahead:

Row | IC50 [1] [µM] | inhibition (Rattus norvegicus [2]) [%] | inhibition (Rattus norvegicus [3]) [%] | Structure (SMILES)
7 | 1510 | 48 | – | C/N=C(\N)NCC[C@H](N)C(=O)O
8 | 300 | 100 | – | CC/N=C(\N)NCC[C@H](N)C(=O)O
9 | 189 | 90 | – | COCC/N=C(\N)NCC[C@H](N)C(=O)O
10 | 301 | 97 | – | CC(C)OCC/N=C(\N)NCC[C@H](N)C(=O)O

Reference: ChEMBL document CHEMBL1145158, “Selective substrate-based inhibitors of mammalian dimethylarginine dimethylaminohydrolase” (J Med Chem, 2005)
